Experimental data reported in ChEMBL document CHEMBL1124200, “6-substituted 1,3,4,5-tetrahydrobenz[cd]indol-4-amines: potent serotonin agonists” (J Med Chem, 1988).
Each block holds one compound with its values, some of them ahead of it.

Legend:
[1] = species on record: Rattus norvegicus; assay: Effect on 5HIAA (5-hydroxyindoleacetic acid) concentration in hypothalamus as an index of serotonin turnover in male Wistar rats expressed as percent of control; assay type: functional
In short: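 Hypothalamic 5-hydroxyindoleacetic acid in male Wistar rats, used as an index of serotonin turnover. Measured by liquid chromatography with electrochemical detection and expressed as percent of control.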

[2] = system: Rattus norvegicus; assay: In vivo serum corticosterone concentration in male Wistar rats after injecting 0.3 mg/kg of compound subcutaneously; assay type: functional, organism-based; design: dose 0.3 mg/kg
In short: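 Serum corticosterone in male Wistar rats, measured spectrofluorometrically and reported per 100 mL of serum.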

[3] = molecular target: Serotonin 1 (5-HT1) receptor (Rattus norvegicus, UniProt P28564+P30940+P19327+P28565); assay: Ability to inhibit binding of titreated serotonin to the 5-hydroxytryptamine 1 receptor in rat brain frontal cortex membranes; assay type: cell membranes, Membrane
[4] = molecular target: T1, Serotonin 2 (5-HT2) receptor (Rattus norvegicus, UniProt P30994+P08909+P14842); assay: Ability to inhibit binding of titreated spiperone to 5-hydroxytryptamine 2 receptor in rat brain frontal cortex membranes; assay type: cell membranes, Membrane
In short: (§1)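 5HT-2 binding in rat frontal cortex membranes with [3H]spiperone as radioligand. Tested at eleven concentrations between 0.1 and 10 000 nM, each in duplicate. IC50 is the concentration that halves specific binding, obtained by curve fitting.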

[5] = molecular target: T1, Serotonin 2 (5-HT2) receptor; assay: Ability to inhibit binding of titreated spiperone to the 5-hydroxytryptamine 2 receptor in rat brain frontal cortex membranes; assay type: cell membranes, Membrane; in short: as §1

Structure (SMILES): CCCN(CCC)C1Cc2c[nH]c3ccc(C#N)c(c23)C1 (stereo unspecified)
5-HIAA level, % of control [1]: 90%
Concentration [2]: 47 µg 100ml-1
IC50 [3]: 0.09 µM
IC50 [4]: 0.39 µM

IC50 [5]: 5.44 µM
IC50 [3]: 0.39 µM
Structure (SMILES): CN(C)C1Cc2c[nH]c3ccc(C(N)=O)c(c23)C1 (stereo unspecified)
5-HIAA level, % of control [1]: 99%
Concentration [2]: 9 µg 100ml-1

Structure (SMILES): COc1ccc2[nH]cc3c2c1CC(N(C)C)C3 (stereo unspecified)
5-HIAA level, % of control [1]: 65%
IC50 [5]: 1.756 µM
Concentration [2]: 41 µg 100ml-1
IC50 [3]: 0.096 µM

Structure (SMILES): CCCN(CCC)C1Cc2c[nH]c3ccc(Br)c(c23)C1 (stereo unspecified)
5-HIAA level, % of control [1]: 77%
Concentration [2]: 13 µg 100ml-1
IC50 [3]: 0.241 µM
IC50 [4]: 15.444 µM

Structure (SMILES): CCCN(CCC)C1Cc2c[nH]c3ccc(OC)c(c23)C1 (stereo unspecified)
5-HIAA level, % of control [1]: 58%
IC50 [5]: 1.179 µM
Concentration [2]: 48 µg 100ml-1
IC50 [3]: 0.036 µM

Structure (SMILES): CCCN(CCC)C1Cc2cccc3[nH]cc(c23)C1 (stereo unspecified)
IC50 [3]: 0.141 µM
IC50 [4]: 0.723 µM

Structure (SMILES): CCCN(CCC)C1Cc2c[nH]c3ccc(C(N)=O)c(c23)C1 (stereo unspecified)
5-HIAA level, % of control [1]: 61%
IC50 [5]: 4.817 µM
Concentration [2]: 49 µg 100ml-1
IC50 [3]: 0.083 µM
